ChEMBL document CHEMBL1142278, “Efficient inhibition of iron superoxide dismutase and of Trypanosoma cruzi growth by benzo[g]phthalazine derivatives functionalized with one or two imidazole rings” (J Med Chem, 2008)

Assays:
Trypanosoma cruzi [1] = assay: Antiparasitic activity against Trypanosoma cruzi epimastigotes after 72 hrs; type: functional, organism-based
Method in brief: (§1)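 Epimastigotes were cultured with compound at 2.5, 25 and 125 µM, and growth inhibition was read at 24, 48 or 72 h. IC50 was calculated by linear regression from Kc values at those concentrations. Results are the average of three separate determinations.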

[2] = Toxicity in african green monkey Vero cells after 72 hrs; type: cell-based; settings: African green monkey (Chlorocebus sabaeus)
Method in brief: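 Vero cells were cultured with compound for 72 h. The cytotoxic IC50 was derived by linear regression from Kc values at 2.5, 25 and 125 µM. Results are the average of three separate determinations.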

Trypanosoma cruzi [3] = assay: Antiparasitic activity against Trypanosoma cruzi in Vero cells assessed as reduction of infection rate at 10 uM relative to control; type: functional; parameters: scale not given: the % may be the effect or the level left
Method in brief: (§2)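 Vero cells (1 × 10^5) were grown for 2 days, then infected with 1 × 10^6 T. cruzi metacyclic forms, adding compound (10 µM) at the same time. Cultures were followed over days 1–8. Read-outs were % infected cells, mean amastigotes per infected cell, and trypomastigotes in the medium, each compared with an untreated control. Values are means of three separate experiments.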

Trypanosoma cruzi [4] = assay: Inhibition of Iron superoxide dismutase in Trypanosoma cruzi epimastigotes at 2.5 uM
[5] = target: Superoxide dismutase [Cu-Zn] (Homo sapiens) (UniProt P00441); assay: inhibition of CuZn-SOD in human erythrocytes at 25 uM; type: cell-based
[6] = target: Superoxide dismutase [Cu-Zn] (Homo sapiens) (UniProt P00441); assay: inhibition of CuZn-SOD in human erythrocytes at 125 uM; type: cell-based
Trypanosoma cruzi [7] = assay: Antiparasitic activity against Trypanosoma cruzi epimastigotes after 24 hrs; type: functional, organism-based; method in brief: as §1
Trypanosoma cruzi [8] = assay: Inhibition of Iron superoxide dismutase in Trypanosoma cruzi epimastigotes at 25 uM
Trypanosoma cruzi [9] = assay: Inhibition of Iron superoxide dismutase in Trypanosoma cruzi epimastigotes at 125 uM
[10] = target: Superoxide dismutase [Cu-Zn] (Homo sapiens) (UniProt P00441); assay: inhibition of CuZn-SOD in human erythrocytes at 2.5 uM; type: cell-based
Trypanosoma cruzi [11] = assay: Antiparasitic activity against Trypanosoma cruzi epimastigotes after 48 hrs; type: functional, organism-based; method in brief: as §1
Trypanosoma cruzi [12] = assay: Antiparasitic activity against Trypanosoma cruzi in Vero cells assessed as reduction of amastigotes at 10 uM on day 8 relative to control; type: functional; parameters: scale not given: the % may be the effect or the level left; method in brief: as §2
Trypanosoma cruzi [13] = assay: Antiparasitic activity against Trypanosoma cruzi in Vero cells assessed as reduction of trypomastigotes at 10 uM on day 8 relative to control; type: functional; parameters: scale not given: the % may be the effect or the level left; method in brief: as §2

Superoxide dismutase [Cu-Zn] (Homo sapiens), sequence (P00441 whole entry): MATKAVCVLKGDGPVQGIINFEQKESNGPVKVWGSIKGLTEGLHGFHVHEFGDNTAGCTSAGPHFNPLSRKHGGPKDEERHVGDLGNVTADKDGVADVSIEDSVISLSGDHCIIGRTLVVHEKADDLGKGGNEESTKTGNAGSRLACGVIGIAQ

SMILES	IC50 (Trypanosoma cruzi [1]) [µM]	inhibition (Trypanosoma cruzi [4]) [%]	inhibition [5] [%]	inhibition [6] [%]	IC50 (Trypanosoma cruzi [7]) [µM]	inhibition (Trypanosoma cruzi [8]) [%]	inhibition (Trypanosoma cruzi [9]) [%]	inhibition [10] [%]	IC50 (Trypanosoma cruzi [11]) [µM]	IC50 at 72 h [2] [µM]	Activity (Trypanosoma cruzi [3]) [%]	Activity (Trypanosoma cruzi [12]) [%]	Activity (Trypanosoma cruzi [13]) [%]
O=C(Cn1ccnc1[N+](=O)[O-])NCc1ccccc1 [BENZNIDAZOLE]	15.8												
c1ccc2cc3c(NCCc4cnc[nH]4)nnc(NCCc4cnc[nH]4)c3cc2c1										88.7			
c1ccc2cc3c(NCCCn4ccnc4)nnc(NCCCn4ccnc4)c3cc2c1	< 0.2	32	12	18	53.4	42	100	2	34.8	69.3	84	44	>50

The next lines start with results.

IC50 (Trypanosoma cruzi [1]) [µM]	inhibition (Trypanosoma cruzi [4]) [%]	inhibition [5] [%]	inhibition [6] [%]	IC50 (Trypanosoma cruzi [7]) [µM]	inhibition (Trypanosoma cruzi [8]) [%]	inhibition (Trypanosoma cruzi [9]) [%]	inhibition [10] [%]	IC50 (Trypanosoma cruzi [11]) [µM]	SMILES	IC50 at 72 h [2] [µM]	Activity (Trypanosoma cruzi [3]) [%]	Activity (Trypanosoma cruzi [12]) [%]	Activity (Trypanosoma cruzi [13]) [%]
14.2	46	5	6	61.1	53	86	0	35.1	c1ccc2cc3c(NCCc4c[nH]cn4)nnc(NCCc4c[nH]cn4)c3cc2c1		>50		
13.7	80	22	27	51	93	94	7	46.9	Clc1nnc(NCCCn2ccnc2)c2cc3ccccc3cc12	146	74		
< 0.3	50	0	11	108	91	100	0	34.6	Clc1nnc(NCCc2c[nH]cn2)c2cc3ccccc3cc12	213	81	55	>50
